Assay results published in the RNAGym collection of RNA variant scans (doi:10.1126/science.aae0568).
This sample holds only a part of the variants without activity.

B1: tRNA (parent)
chain: GUUCCGUUGGCGUAAUGGUAACGCGUCUCCCUCCUAAGGAGAAGACUGCGGGUUCGAGUCCCGUACGGAACG

Variants of: B1
Test: yeast fitness relative to wild type (ratio to wild type); higher = fitter; tRNA-Arg(CCU), competitive growth, 37 C, YPD
Procedure, shortened: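 Variants of the tRNA-Arg(CCU) gene, chemically synthesised with a 3% per-site mutation rate at 69 sites, were placed at the native genomic locus in Saccharomyces cerevisiae. The pooled strains were competed in YPD at 37°C for 24 hours in six parallel replicates. Gene amplicons from the start population and from each end population were read by 100-nucleotide paired-end sequencing. Darwinian fitness relative to wild type came from changes in genotype frequencies; genotypes needed ≥ 100 starting reads, and estimates < 0.5 were set to 0.5.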

Variant | yeast fitness
U16C C22A C30U C31G | ≤ 0.5
G12C G38A | 0.687
G17A G25A C34U C55G | 0.532
G12A C60A | 0.579
C5U U26A C55G C61A | ≤ 0.5
C31A C49A G56A A65G C66A G68C | ≤ 0.5
U13G C33U G41C | 0.581
U16A A37U C55G G56C | ≤ 0.5
U8C A36G G39C C49U U54G | ≤ 0.5
U26A C29A C31G A65C | 0.566
A20G C46G C49G | 0.565
U35C G41C | 0.718
G10C A21C C27A C34A | ≤ 0.5
U8C C27G A42G | ≤ 0.5
G6C G12A C24G G58C | ≤ 0.5
G6A U19A U53A | ≤ 0.5
G18A C27U G39A C60A | ≤ 0.5
U26G C33G U35A C55U A65C | ≤ 0.5
A43C C49A A65C | ≤ 0.5
C4A G68C | 0.808
C30G C34U A45C U53G C61G | ≤ 0.5

Variant | yeast fitness
U13G A69U | 0.931
C24G A42G C55G | ≤ 0.5
A36C A42G | 0.633
C4U A43G | 1
G9C A14G G44A U53C A70U | ≤ 0.5
A40G A45C C60A | ≤ 0.5
A21G A37C A57C G58A | ≤ 0.5
C5G A21U C27U U28G C33G A36G | ≤ 0.5
U3A C30U | 0.822
A21U C49G | 0.618
U16A C24G G56A | ≤ 0.5
A20G A40G G50C | 0.574
U19A A21G | 0.987
C29G C30A | 0.585
U32C G38A | 0.962
U2A G17C | 0.603
C4U C34U | 0.737
U3G C11U A40C A45C U47C A57C C62U | ≤ 0.5
C61U A69C | 0.882
C24G C30U C31G G50A | ≤ 0.5
U7G U35A A43C | 0.532

Variant | yeast fitness
C31U C55U A70U | 0.567
U8C C61U | 0.942
U26C A43G | 1.01
C27A U32A U59C | ≤ 0.5
G23U U32A U53A C55G | ≤ 0.5
C24U U32C C46A A70U | 0.65
U16A U26A C49G C61A | 0.586
U2C C49U G56C | ≤ 0.5
C5U A21U A36U A65G | ≤ 0.5
C5U C27G C46U | 0.753
C22A G68U | 0.825
A14U U19A A21C G48C G63A A70G | ≤ 0.5
A14C A21G U53A | ≤ 0.5
C11U A14G U16G C24G U26C U47G G50C C66A | ≤ 0.5
C5A C27G A57C | ≤ 0.5
G6A G44A A69C | 0.576
C30G A43C | 0.549
U16C C49A | 0.731
G25A C31U U64A | 0.642
C4G G17C C22A C27G C33U C49G | ≤ 0.5
C46G U54A | 0.702

Variant | yeast fitness
U16G C30G C55G | ≤ 0.5
U3A C22G C31G | ≤ 0.5
U7A A15G G23C C33G G63A | ≤ 0.5
G10C C62U | 0.646
G18A C22G C31U | 0.682
C33G A45C U54C | ≤ 0.5
C11G A40C | 0.6
C11U G18C C31U C62U | ≤ 0.5
G25A C29U C60A | 0.728
U26G A37U G51A | ≤ 0.5
U16A G48U | 0.754
C22G A45C C61U A65G | ≤ 0.5
C4A A15G C27U | 0.664
G9A G39C A42C C49A | ≤ 0.5
C5U G18A A42C | 0.674
U3C G9C C11U C30G A43C U59A G67C A69C | ≤ 0.5
C5A G17A C66U | 0.587
C5U U28A C30G | ≤ 0.5
C4A U26A A45U | 0.656
G6C A14U C66U A69C | ≤ 0.5
